“Also recorded” adds a separate entry of the source. Read-outs that look alike come from different tables or passages of the source. Ends that are not written are not given here.
Key:
PAC1-R [1] = details: cited from earlier work
PAC1-R [2] = details: cited from earlier work; remark: listed apart in the source
PAC1-R [3] = details: cited from earlier work; remark: listed apart in the source
PACAP promoter = PACAP promoter activity assay; type: cell-based, mouse; details: RGC-5; for positive effect on PACAP’s promoter activity: over 10 μM
PAC1-R [4] = experiment: Western blot of PAC1-R in RGC-5 cells; type: cell-based, mouse; details: for PAC1-R expression by Western blot: 0.1 μM to 100 μM
Outline: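 RGC-5 cells (F12, 10% FBS) were treated for 30 min with test compound (0.01–100 μM), with or without 50 μM 2-bromopalmitate; controls received serum-free medium. Blots were run by SDS-PAGE/PVDF, probed with rabbit anti-PAC1-R (C-terminal aa 506–525) and anti-β-actin, and detected with HRP-ECL.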

PAC1-R in RGC-5 cells = type: cell-based, mouse; details: 15 min; for PAC1-R level in RGC-5 cells (immunofluorescence) / nuclear translocation of PAC1-R in RGC-5 cells: 1 μM
RGC-5 cells [5] = experiment: TUNEL assay, MPP-treated RGC-5 cells; type: cell-based, mouse; details: 8 mM MPP; for TUNEL signal (MPP-induced apoptosis): pre-treatment with 10 μM peptide
[6] = tested on: PAC1-R promoter sequence (−2019 bp to −1739 bp); experiment: ChIP-PCR, PAC1-R promoter sequence, RGC-5 cells; type: cell-based, mouse; details: RGC-5, 1 μM, 15 min; antibody to PAC1-R C-terminus; 280 bp product
[7] = ref [20], [21]; cited from earlier work
[8] = tested on: PACAP promoter sequence (−858 bp to −536 bp); experiment: ChIP-PCR, PACAP promoter sequence, RGC-5 cells; type: cell-based, mouse; details: RGC-5, 1 μM, 15 min; antibody to PAC1-R C-terminus; 320 bp product
PAC1R-eGFP = experiment: Confocal microscopy of nuclear translocation of PAC1R-eGFP in PAC1R-CHO cells; type: cell-based, mouse; details: 1 μM, 15 min, vs control cells
Outline: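 CHO-K1 cells (DMEM, 10% FBS, 37°C, 5% CO₂) stably transfected with C-terminally eGFP-tagged wild-type or Cys25Ala PAC1-R, selected with G418 (0.8–1 mg/mL) and cloned by limiting dilution; at least three matched clones were used. Cells were exposed to 1 μM test compound for 15 min, then imaged by confocal microscopy (ex 488/em 545 nm). Translocation was taken as nuclear/whole-cell fluorescence, with ≥3 replicates repeated three times.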

[9] = tested on: M-PAC1R(Cys25/Ala25)-eGFP; experiment: Confocal microscopy of nuclear translocation of M-PAC1R; type: cell-based, mouse; details: 1 μM, 15 min
Outline: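 CHO-K1 cells stably expressing C-terminally eGFP-tagged PAC1-R Cys25/Ala25 mutant, from lipofection, G418 (0.8–1 mg/mL) selection and limiting-dilution cloning; at least three clones with similar receptor levels run in parallel. Cells grown in 10% FBS medium at 37°C, 5% CO₂. Exposed to 1 μM test compound or none for 15 min; eGFP imaged by confocal microscopy (ex 488 nm, em 545 nm). ≥3 replicates, repeated three times.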

RGC-5 cells [10] = experiment: MTT cell viability assay, MPP-treated RGC-5 PD cell model; type: cell-based, mouse; details: for protection against decrease of cell viability induced by MPP: 0.1–100 μM, 2 h before 8 mM MPP
Outline: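 RGC-5 cells were seeded at 4×10⁴ per well and pretreated with test compound (0.1–100 μM) for 2 h before 8 mM MPP. After 24 h, MTT (0.5 mg/mL) was added for 4 h and formazan was dissolved in isopropanol. Readout was OD₅₇₀, expressed as % of cells without MPP. At least four parallel replicates, repeated three times.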

PAC1-R promoter = PAC1-R promoter activity assay; type: cell-based, mouse; details: RGC-5
PACAP = PACAP level determined by ELISA in RGC-5 cells; type: cell-based, mouse; details: for positive effect on PACAP expression level: over 10 μM
[11] = ref [10]; cited from earlier work
PAC1-EC1 = PAC1-EC1 pre-saturated with PACAP(28–38); previous study; ref [19]; cited from earlier work
[12] = biological target: T1, recombinant PAC1-EC1 protein; experiment: ITC
T1 chain: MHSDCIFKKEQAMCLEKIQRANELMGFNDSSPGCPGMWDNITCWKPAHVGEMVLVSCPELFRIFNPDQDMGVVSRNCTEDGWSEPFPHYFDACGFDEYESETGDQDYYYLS

[13] = RGC-5, 50 μM 2-bromopalmitate with 1 μM peptide

Molecule: PACAP38: form of PACAP, ligand of PAC1-R (HSDGIFTDSYSRYRKQMAVKKYLAAVLGKRYKQRVKNK; ends and bridges not checked; UniProt P18509 132-169, looked up)
- activation of PAC1-R (PAC1-R [1]; compared with PACAP27, ref [2]): significantly more complete and effective activity than PACAP27
- PAC1-R’s own expression (PAC1-R [2]; ref [22], [23]): up-regulate PAC1-R’s own expression
- nuclear translocation of PAC1-R (PAC1-R [2]; ref [22], [23]): induce the nuclear translocation of PAC1-R

Molecule: GKRYKQRVKNK [PACAP(28-38)]
- binding to allosteric regulatory site (PAC1-R [3]; ref [16], [17]): binds to the allosteric regulatory site through both conformational and charge interaction
- promoter activity of PACAP (PACAP promoter; 0.1 μM–10 μM, 15 min): significantly enhanced; also recorded: increased
- positive effect on PACAP’s promoter activity (PACAP promoter): decreased
- PAC1-R expression by Western blot (PAC1-R [4]; 30 min): increased positively with the concentrations
- PAC1-R truncated form (about 35 kDa) (PAC1-R [4]; Western blot, 30 min): induced
- PAC1-R level in RGC-5 cells (immunofluorescence) (PAC1-R in RGC-5 cells): increase the PAC1-R level
- nuclear translocation of PAC1-R in RGC-5 cells (PAC1-R in RGC-5 cells): induce significant nuclear translocation of PAC1-R
- TUNEL signal (MPP-induced apoptosis) (RGC-5 cells [5]; 24 h): significantly reduced
- ChIP-PCR band for PAC1-R promoter sequence [6]: positive band
- cytoprotective activities [7]: significant cytoprotective activities
- ChIP-PCR band for PACAP promoter sequence [8]: positive band
- nuclear translocation of PAC1R-eGFP (PAC1R-eGFP): significantly detected
- nuclear translocation of M-PAC1-R (Cys25/Ala25) [9]: significantly weaker than that of the wild-type PAC1-R; also recorded: can not induce significant trafficking or aggregation
- protection against decrease of cell viability induced by MPP (RGC-5 cells [10]; RGC-5, 24 h, MTT): significantly blocked
- promoter activity of PAC1-R (PAC1-R promoter; 0.1 μM–1 μM, 15 min): significantly enhanced
- promoter activity of PAC1-R (PAC1-R promoter; 0.1–100 μM, 15 min (legend of Figure 3B), *P<0.01 vs 0 μM): significantly enhanced
- expression level of PACAP (ELISA) (PACAP; 0.01 μM–10 μM, 30 min): significantly increase
- expression level of PACAP (ELISA) (PACAP; 0.1 μM–10 μM, 30 min): increased
- positive effect on PACAP expression level (PACAP): decreased

Molecule: PACAP(6-38): PAC1-R antagonist (FTDSYSRYRKQMAVKKYLAAVLGKRYKQRVKNK; ends and bridges not checked; UniProt P18509 137-169, looked up, fragment)
- antagonism of PAC1-R (PAC1-R [1]; ref [15]): full antagonist

Molecule: pituitary adenylate cyclase-activating polypeptide (HSDGIFTDSYSRYRKQMAVKKYLAAVLGKRYKQRVKNK; ends and bridges not checked; UniProt P18509 132-169, looked up) [PACAP]
- therapeutic effect mediated by PAC1-R [11]: significant therapeutic effect

Molecule: C[n+]1ccc(-c2ccccc2)cc1 [MPP, 1-methyl-4-phenylpyridinium, reference compound]
- number of TUNEL-positive cells (RGC-5 cells [5]; 24 h): increased the number of TUNEL-positive cells
- apoptosis in RGC-5 cells (RGC-5 cells [10]; 8 mM MPP, MTT assay): significant apoptosis
- cells remaining viable after MPP (RGC-5 cells [10]; RGC-5, 8 mM MPP, 24 h, MTT, % of cells without MPP): about 31%

Molecule: GRKKRRQRRRP [TAT]
- binding to allosteric regulatory site (PAC1-R [3]; ref [19]): binds to the same allosteric regulatory site mainly through charge interaction
- promoter activity of PACAP (PACAP promoter; 0.01 μM–10 μM, 15 min): significantly enhanced
- promoter activity of PACAP (PACAP promoter; 0.1 μM–10 μM, 15 min): increased
- positive effect on PACAP’s promoter activity (PACAP promoter): decreased
- PAC1-R expression by Western blot (PAC1-R [4]; 30 min): increased positively with the concentrations
- PAC1-R truncated form (about 35 kDa) (PAC1-R [4]; Western blot, 30 min): induced
- PAC1-R level in RGC-5 cells (immunofluorescence) (PAC1-R in RGC-5 cells): increase the PAC1-R level
- nuclear translocation of PAC1-R in RGC-5 cells (PAC1-R in RGC-5 cells): induce significant nuclear translocation of PAC1-R
- TUNEL signal (MPP-induced apoptosis) (RGC-5 cells [5]; 24 h): significantly reduced
- ChIP-PCR band for PAC1-R promoter sequence [6]: positive band
- cytoprotective activities [7]: significant cytoprotective activities
- ChIP-PCR band for PACAP promoter sequence [8]: positive band
- binding signal from titration of TAT (PAC1-EC1): no binding signal is detected
- nuclear translocation of PAC1R-eGFP (PAC1R-eGFP): significantly detected
- nuclear translocation of M-PAC1-R (Cys25/Ala25) [9]: significantly weaker than that of the wild-type PAC1-R; also recorded: can not induce significant trafficking or aggregation
- protection against decrease of cell viability induced by MPP (RGC-5 cells [10]; RGC-5, 24 h, MTT): significantly blocked
- promoter activity of PAC1-R (PAC1-R promoter; 0.1 μM–1 μM, 15 min): significantly enhanced
- expression level of PACAP (ELISA) (PACAP; 0.1 μM–10 μM, 30 min): significantly increase; also recorded: increased
- positive effect on PACAP expression level (PACAP): decreased

Molecule: CCCCCCCCCCCCCCC(Br)C(=O)O (stereo not drawn) [2-bromopalmitate, reference compound]
- inhibition of PACAP(28-38)- or TAT-induced PACAP promoter activity (PACAP promoter; 50 μM 2-bromopalmitate, 15 min): significantly inhibited
- truncated forms of PAC1-R with molecular weight smaller than 35 kDa (PAC1-R [4]; 50 μM 2-bromopalmitate with PACAP(28-38) or TAT, Western blot): decrease
- inhibition of PACAP(28-38)- or TAT-induced PAC1-R expression (PAC1-R [4]; 50 μM 2-bromopalmitate, 30 min, Western blot): inhibited
- inhibition of nuclear translocation of PAC1-R induced by PACAP(28-38) or TAT (PAC1-R in RGC-5 cells; [13]): effectively inhibited
- inhibition of up-regulation of PAC1-R induced by PACAP(28-38) or TAT (PAC1-R in RGC-5 cells; [13]): effectively inhibited
- inhibition of anti-apoptotic activities of PACAP(28-38) and TAT (RGC-5 cells [5]; 50 μM 2-bromopalmitate, TUNEL): significantly inhibited
- inhibition of PACAP(28-38)- or TAT-induced PAC1-R promoter activity (PAC1-R promoter; 50 μM 2-bromopalmitate, 15 min): significantly inhibited
- inhibition of oxidative stress-induced nuclear translocation and increase of PAC1-R expression (PAC1-R [2]; ref [23]): can inhibit
- inhibition of PACAP(28-38)- or TAT-induced PACAP expression (PACAP; 50 μM 2-bromopalmitate, 30 min, ELISA): inhibited

Molecule: GKRYKQRVKNK (ends and bridges not checked) [PACAP(28-38)]
- Ka [12]: 635000 M⁻¹

Molecule: GRKKRRQRRRP [TAT]
- Ka [12]: 503000 M⁻¹

From paper PMC9828401 (Acta Biochimica et Biophysica Sinica, 2022)
